Assay outcomes deposited in PubChem BioAssay by several laboratories.
T cruzi inh = blocks replication of Trypanosoma cruzi; T. cruzi beta-gal in NIH3T3, luminescence, 90 h; AID 1885; 300,000 tested, 1.4% active; inhibition, % (no concentration beside the values);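 active = mean inhibition across valid replicates above about 55%, limit read from the data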;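 note: signal also drops with host cell toxicity which is not excluded here; 0% = plate median of DMSO wells and 100% = zero luminescence signal; higher percent means less beta-gal luminescence so fewer parasites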
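assay system = mouse NIH/3T3 fibroblasts infected with β-gal-expressing T. cruzi Tulahuen C4 | input = 5,000 NIH/3T3 host cells per well | buffer or medium = DMEM plus 2% FBS | timing = 3 h host attachment, then at least 90 h co-culture | measured by = GalScreen luminescence, 60 min | evaluation = luminescence reflecting intracellular parasite burden, expressed as percent inhibition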
SKKanGAS inh = inhibitors of SKKanGAS S. pyogenes growth in kanamycin (SK-promoter or general growth effect); 300,000 tested, 1.3% active; BacTiter-Glo, 6 h; inhibition, % at 7.5 µM;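 active = mean replicate score, as percent of positive control median, at least 50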;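 note: strain carries kanamycin resistance gene driven by streptokinase promoter and grows in 40 µg/ml kanamycin; loss of luminescence reflects streptokinase promoter inhibition or plain growth inhibition; 0% = median of DMSO wells and 100% = positive control at its reference dose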
CSC inhib = cancer stem cell inhibition; inhibition, % at 7.5 µM; AID 2717; 300,000 tested, 1.1% active; cancer stem cell-like cells viability, luminescence; in the data active = inhibition above about 75%; tested in HMLE shEcad cells
L major viab = reduces viability of Leishmania major promastigotes | 200,000 tested, 9% active | resazurin fluorescence viability | AID 1063 | inhibition, % at 10 µM; in the data active = inhibition above about 50%;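 note: promastigotes grown with compound for 44 hours at 28 °C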
Beta apoptosis = blocks beta cell apoptosis. INS-1E cytokine-induced death, ATP luminescence, 48 h; percent of positive-control rescue, neutral wells zero. protection from apoptosis, % (concentration not given with the values). 300,000 tested, 0.8% active;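 active = Every replicate reaches about 75%, or at least half do and their mean reaches it too, limit read from the data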;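 note: 0% = cytokine-treated negative control wells and 100% = positive control rescue; higher means more ATP so stronger rescue from cytokine killing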
Mdm2-MdmX inh = inhibitors of human Mdm2/MdmX interaction. O15151+Q00987. SaOS-2 split-luciferase Mdm2/MdmX complementation, luminescence. inhibition, % at 8 µM. 330,000 tested, 3% active;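 active = inhibition of at least 50% at 8 µM in the primary screen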
Mdm2-MdmX conf = confirmation of human Mdm2/MdmX interaction inhibitors | shares compounds with Mdm2-MdmX inh | Mdm2-MdmX binding, luminescent assay | inhibition, % at 8 µM | 10,000 tested, 55% active; in the data active = inhibition above about 40%
Full FLuc ctr = inhibits full-length luciferase, flagging false Mdm2/MdmX hits; 6,200 tested, 77% active; AID 504607; inhibition, % at 8 µM; SaOS-2 full-length luciferase counterscreen, luminescence; shares compounds with Mdm2-MdmX inh;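 active = mean inhibition at 8 µM reaching about 37%, which flags the compound as non-specific, limit read from the data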;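 note: p53-null SaOS-2 cells with luciferase driven by a doxycycline-inducible promoter; compound on cells about two nights before reading with doxycycline added after day one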
* marks the source's active call; other numbers are inactive results; ? = inconclusive; nt = no result shown. Shown are actives, neighbours in structure and some others; about 9.4% of the full set was active somewhere.

SMILES	T cruzi inh	SKKanGAS inh	CSC inhib	L major viab	Beta apoptosis	Mdm2-MdmX inh	Mdm2-MdmX conf	Full FLuc ctr
CCOc1ccc(/C=C/C(O)=C2/C(=O)NC3(C)CC2c2ccccc2O3)cc1OC (stereo not given)	0	-2	24	27	-8	83*	90*	23
COc1ccc(-n2c3c(cc(C(=O)NCC(=O)c4ccccc4)c2=O)C(=O)CC(C)(C)C3)cc1	20	9	5	nt	-6	1	nt	nt
Fc1ccccc1N1CCN(c2ncnc3[nH]ncc23)CC1	3	-3	-2	-8	-3	63*	25	nt
Cc1nc(SCc2nc3cc(Cl)c(F)cc3[nH]2)c2oc3ccccc3c2n1	nt	nt	nt	nt	16	92*	42*	32
CCOC(=O)c1sc(=S)n(C)c1NC(=O)c1ccc(C(C)(C)C)cc1	10	6	37	nt	7	61*	31	nt
O=C(c1ccc(Sc2ccccc2)c([N+](=O)[O-])c1)N1CCOCC1	4	-2	31	nt	0	-16	nt	nt
COC(=O)C1=C(C)N(Cc2ccccc2)C(=NCc2ccccc2)N[C@H]1c1ccccc1	nt	nt	8	nt	5	91*	31	nt
Cc1cc(C)cc(NC2=NC3(CCCCC3)N=C(N)N2)c1	1	-1	53	-2	-1	59*	53*	73*
CN(C)c1ccc(S(=O)(=O)N2CCC(Cc3ccccc3)CC2)cn1	nt	nt	2	nt	5	6	nt	nt
FC(F)(F)c1cccc(NC(=S)Nc2ccc(Cl)cc2Cl)c1	2	?	65	10	12	11	nt	nt
CCCCC1=CC2=C(c3ccco3)C(=O)C(C)(OC(=O)c3ccc(OC)cc3)C(=O)C2=CN1C1CCCCC1 (stereo not given)	10	2	12	nt	-10	21	nt	nt
COc1ccc(CN2C(=O)c3cccnc3C2=O)cc1S(=O)(=O)NC1CCCCC1C (stereo not given)	8	-1	-3	nt	1	19	nt	nt
CC1CN(Cc2cc(=O)oc3cc(O)c(Cl)cc23)CC(C)O1 (stereo not given)	-31	12	-16	nt	-8	-23	nt	nt
C[C@@H](C(=O)Nc1ccc2c(c1)OCCO2)n1c(=O)[nH]c2ccccc2c1=O	-6	-6	16	nt	nt	62*	81*	76*
OCC1(CCOc2ccccc2)CCN(Cc2ccncc2)CC1	7	-14	23	nt	-2	21	nt	nt
CCOc1ccc(C(=O)Nc2ccc(NC(=O)c3ccco3)c(Cl)c2)cc1Cl	-1	-2	11	-3	6	62*	49*	94*
N#C/C(=C(/O)COC(=O)CCC1CCCCC1)c1nc2ccccc2[nH]1	-6	19	nt	-1	1	66*	6	nt
C#CCn1c(=NC(=O)c2cccs2)sc2cccc(OCC)c21	44	-2	-14	4	4	64*	-4	nt
OCCNCCSc1ccc(Cl)cc1	14	-2	-2	0	-6	8	nt	nt
O=C1[C@@H](Oc2ccccc2)[C@@H](c2ccncc2)N1c1ccccc1	nt	nt	nt	nt	nt	53*	48*	48*
COc1cc(/C=C/C(=O)CC(=O)/C=C/c2ccc(O)c(OC)c2)ccc1O	-24	7	94*	49	nt	54*	8	nt
Fc1ccc2c(Cl)c(-c3nnc(-c4cccs4)o3)sc2c1	-1	-3	-11	-8	-6	84*	-138	nt
COc1ccc2nc(NC(C)=O)sc2c1	-6	8	14	-5	2	-67	nt	nt
O=C(NCCN1CCOCC1)C(=O)c1c[nH]c2ccccc12	12	0	-14	nt	2	0	nt	nt
COC(=O)c1c(NC(NC(=O)CC(C)C)C(Cl)(Cl)Cl)sc2c1CCC2 (stereo not given)	13	15	-12	28	8	25	nt	nt
Cc1cc(OCC(=O)Nc2ccccc2C(N)=O)c2c(C)cc(=O)oc2c1	-2	-8	-5	nt	nt	21	nt	nt
Cc1cc2nc(-c3ccc(=O)[nH]c3)n(Cc3ccccc3)c2cc1C	1	-1	9	nt	1	36	nt	nt
COc1cc(CN2CCC(n3nccc3NC(=O)C3CCOC3)CC2)ccc1F (stereo not given)	-15	-5	1	nt	-2	27	nt	nt
